Assay results from ChEMBL document CHEMBL2034817, “Synthesis and evaluation of 4- and 5-pyridazin-3-one phenoxypropylamine analogues as histamine-3 receptor antagonists” (Bioorg Med Chem, 2012).
pIC50, pKi: −log10 of the molar value. Active and inactive are the calls of the source. The rule behind the calls is not given here.

What was measured:
[1] = target: Histamine H3 receptor (Homo sapiens, UniProt Q9Y5N1); assay: Displacement of [3H]-Nalpha-methylhistamine from human histamine H3 receptor expressed in CHO cells after 4 hrs by scintillation proximity assay; assay type: cell-based
Sequence of Histamine H3 receptor (Homo sapiens, UniProt Q9Y5N1) (Q9Y5N1 whole entry): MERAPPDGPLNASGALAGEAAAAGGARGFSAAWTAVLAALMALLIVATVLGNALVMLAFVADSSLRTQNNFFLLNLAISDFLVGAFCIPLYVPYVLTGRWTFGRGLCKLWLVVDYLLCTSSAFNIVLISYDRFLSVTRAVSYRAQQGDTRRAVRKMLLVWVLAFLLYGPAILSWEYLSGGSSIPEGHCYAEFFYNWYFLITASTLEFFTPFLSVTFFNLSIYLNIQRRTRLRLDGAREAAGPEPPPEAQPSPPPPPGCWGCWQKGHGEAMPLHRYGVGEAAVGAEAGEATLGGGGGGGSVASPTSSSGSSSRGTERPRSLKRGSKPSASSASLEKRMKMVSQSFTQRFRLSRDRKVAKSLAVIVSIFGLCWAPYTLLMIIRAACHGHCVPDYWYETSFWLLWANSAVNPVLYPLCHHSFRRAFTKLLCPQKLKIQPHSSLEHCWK
How it was run: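 Membranes from CHO cells stably expressing human H3 receptor, in 50 mM Tris–HCl pH 7.4, 5 mM MgCl2, 0.1% BSA, 10 µg protein/well; ~1 nM final [3H]-N-alpha-methylhistamine; compounds 0.01 nM–30 µM; SPA beads; 4 h room temperature, dark; nonspecific binding with 10 µM clobenpropit; scintillation counting. Assay-to-assay variation typically within 2.5-fold.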

[2] = target: Histamine H3 receptor (Rattus norvegicus, UniProt Q9QYN8); assay: Displacement of [3H]-Nalpha-methylhistamine from rat histamine H3 receptor expressed in CHO-A3 cells after 4 hrs by scintillation proximity assay; assay type: cell-based
Sequence of Histamine H3 receptor (Rattus norvegicus, UniProt Q9QYN8) (Q9QYN8 whole entry): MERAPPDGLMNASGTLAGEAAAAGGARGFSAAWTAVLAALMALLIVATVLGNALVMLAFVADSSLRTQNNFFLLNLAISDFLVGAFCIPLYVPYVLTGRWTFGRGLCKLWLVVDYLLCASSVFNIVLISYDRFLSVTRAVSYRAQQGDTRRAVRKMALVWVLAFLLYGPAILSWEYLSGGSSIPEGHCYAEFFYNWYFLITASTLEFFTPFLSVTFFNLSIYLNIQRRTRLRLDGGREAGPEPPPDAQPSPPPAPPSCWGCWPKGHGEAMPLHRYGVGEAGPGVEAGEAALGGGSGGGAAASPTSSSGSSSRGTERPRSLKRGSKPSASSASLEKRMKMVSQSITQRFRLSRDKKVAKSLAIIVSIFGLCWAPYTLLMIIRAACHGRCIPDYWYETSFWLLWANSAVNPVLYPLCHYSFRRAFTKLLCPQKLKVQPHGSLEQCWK
How it was run: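 Rat H3 receptor in pIRES-neo3 stably transfected into CHO-A3 cells, clonally selected; washed membranes in Tris–HCl pH 7.4, 5 mM MgCl2, 0.1% BSA, 10 µg protein/well; ~1 nM final [3H]-N-alpha-methylhistamine, compounds 0.01 nM–30 µM, SPA beads, 4 h room temperature, dark; nonspecific with 10 µM clobenpropit; scintillation counting.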

[3] = AUC (0 to t) in Sprague-Dawley rat at 5 mg/kg, po; assay type: ADME, organism-based; set-up: dose 5 mg/kg, route oral; conditions: plasma
How it was run: (§1)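 Adult male Sprague–Dawley rats (275–350 g). iv dosing via lateral tail vein (3% DMSO/30% Solutol/67% PBS or 100% saline); oral gavage after overnight fast (Tween 80/propylene carbonate/propylene glycol, saline, or 2% HCl–water). Seven serial tail-vein blood samples over 6 or 24 h; plasma protein-precipitated with acetonitrile, LC–MS/MS; noncompartmental parameters.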

[4] = Plasma protein binding in rat at 5 uM after 1 hr by LC-MS/MS analysis; assay type: ADME, cell-free; conditions: read-out: PPB (converted)
[5] = Plasma protein binding in human at 5 uM after 1 hr by LC-MS/MS analysis; assay type: ADME, cell-free; conditions: read-out: PPB (converted)
[6] = Fraction unbound in rat brain homogenate; assay type: ADME, tissue-based
[7] = tested on: Rattus norvegicus; assay: Wake promoting activity in rat assessed as cumulative wake time at 10 mg/kg, ip after 4 hrs (reference value: 76+/-6 mins); assay type: functional; conditions: route intraperitoneal
[8] = Solubility of the compound in water; assay type: physicochemical; conditions: buffer
[9] = tested on: Rattus norvegicus; assay: Wake promoting activity in ip dosed rat assessed as increased wake activity after 4 hrs; assay type: functional, organism-based
[10] = target: Histamine H3 receptor (Rattus norvegicus) (UniProt Q9QYN8); assay: Inverse agonist activity at histamine H3 receptor on rat cortex membrane by [35S]GTPgammaS binding assay; assay type: functional
Sequence of Histamine H3 receptor (Rattus norvegicus) (Q9QYN8 whole entry): as above

[11] = Clearance in Sprague-Dawley rat at 1 mg/kg, iv; assay type: ADME, organism-based; set-up: dose 1 mg/kg, route intravenous; conditions: in vivo; how it was run: as §1
[12] = tested on: Salmonella typhimurium; assay: Genotoxicity against Salmonella typhimurium by AMES test; assay type: toxicity, organism-based; conditions: salmonella enterica subsp. enterica serovar typhimurium
[13] = Oral bioavailability in Sprague-Dawley rat at 5 mg/kg; assay type: ADME, organism-based; conditions: in vivo; how it was run: as §1
[14] = Plasma protein binding in mouse at 5 uM after 1 hr by LC-MS/MS analysis; assay type: ADME, cell-free; conditions: read-out: PPB (converted)
[15] = Cmax in Sprague-Dawley rat at 5 mg/kg, po; assay type: ADME, organism-based; set-up: dose 5 mg/kg, route oral; conditions: in vivo; how it was run: as §1
[16] = Plasma protein binding in dog at 5 uM after 1 hr by LC-MS/MS analysis; assay type: ADME, cell-free, Canis lupus familiaris; conditions: read-out: PPB (converted)
[17] = Ratio of drug level in brain to plasma in Sprague-Dawley rat at 5 mg/kg, po at 6 hrs; assay type: ADME, organism-based; set-up: dose 5 mg/kg, route oral; conditions: read-out: BPR
How it was run: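 Brain-to-plasma ratio from the 6 h time point after 5 mg/kg po dosing in Sprague–Dawley rats; plasma drug measured by LC–MS/MS after acetonitrile protein precipitation.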

[18] = target: Voltage-gated inwardly rectifying potassium channel KCNH2 (Homo sapiens, UniProt Q12809); assay: Inhibition of human ERG by patch clamp assay
How it was run: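 hERG inhibition measured in a patch clamp assay.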

[19] = tested on: Rattus norvegicus; assay: Wake promoting activity in rat assessed as cumulative wake time at 30 mg/kg, ip after 4 hrs (reference value: 76+/-6 mins); assay type: functional; conditions: route intraperitoneal
[20] = tested on: Rattus norvegicus; assay: Antidipsogenic activity in ip dosed Harlan Long Evans rat assessed as inhibition of RAMH-induced water drinking; assay type: functional
How it was run: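 Water drinking for 30 min beginning 20 min after RAMH (10 mg/kg ip); test compound in saline given beforehand. Per-rat percent inhibition normalized to RAMH group mean drinking; group means compared by one-way ANOVA with Dunnett's test versus RAMH group.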

[21] = tested on: Caco-2; assay: Permeability across human Caco2 cells; assay type: ADME, cell-based
[22] = target: Histamine H3 receptor (Rattus norvegicus) (UniProt Q9QYN8); assay: Antagonist activity at histamine H3 receptor on rat cortex membrane by [35S]GTPgammaS binding assay; assay type: functional, tissue-based
[23] = tested on: Rattus norvegicus; assay: Toxicity in rat assessed as rat assessed as sleep rebound up to 30 mg/kg, ip up to 22 hrs; assay type: organism-based; set-up: dose 30 mg/kg, route intraperitoneal; conditions: in vivo
How it was run: (§2)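 Rats implanted for chronic EEG/EMG recording, dosed ip up to 30 mg/kg; EEG monitored for adverse activity, and sleep after the wake period scored for rebound up to 22 h post-dose.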

[24] = tested on: Rattus norvegicus; assay: Toxicity in rat assessed as rat assessed as adverse EEG activity up to 30 mg/kg, ip; assay type: organism-based; set-up: dose 30 mg/kg, route intraperitoneal; conditions: in vivo; how it was run: as §2
[25] = target: Cytochrome P450 3A4 (Homo sapiens, UniProt P08684); assay: Inhibition of CYP3A4; assay type: ADME
Sequence of Cytochrome P450 3A4 (P08684 whole entry): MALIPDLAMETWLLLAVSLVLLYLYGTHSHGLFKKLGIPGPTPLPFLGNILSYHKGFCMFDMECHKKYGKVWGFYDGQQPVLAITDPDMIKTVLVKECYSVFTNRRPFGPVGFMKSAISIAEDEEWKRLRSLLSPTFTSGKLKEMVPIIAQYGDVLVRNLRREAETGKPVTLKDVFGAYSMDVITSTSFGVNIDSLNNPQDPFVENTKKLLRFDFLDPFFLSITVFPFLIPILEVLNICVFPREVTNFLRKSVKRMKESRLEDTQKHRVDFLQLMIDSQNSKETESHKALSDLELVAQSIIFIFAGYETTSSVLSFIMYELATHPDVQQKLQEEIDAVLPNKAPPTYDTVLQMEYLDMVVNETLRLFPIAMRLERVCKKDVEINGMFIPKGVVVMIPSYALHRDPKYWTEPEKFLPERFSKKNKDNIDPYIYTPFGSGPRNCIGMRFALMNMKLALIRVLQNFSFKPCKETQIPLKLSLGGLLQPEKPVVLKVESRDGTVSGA

[26] = Half life in mouse liver microsomes; assay type: ADME, Microsome
[27] = Half life in monkey liver microsomes; assay type: ADME, Macaca mulatta, Microsome; conditions: rhesus monkey
[28] = target: Cytochrome P450 2C19 (Homo sapiens, UniProt P33261); assay: Inhibition of CYP2C19; assay type: ADME
Sequence of Cytochrome P450 2C19 (P33261 whole entry): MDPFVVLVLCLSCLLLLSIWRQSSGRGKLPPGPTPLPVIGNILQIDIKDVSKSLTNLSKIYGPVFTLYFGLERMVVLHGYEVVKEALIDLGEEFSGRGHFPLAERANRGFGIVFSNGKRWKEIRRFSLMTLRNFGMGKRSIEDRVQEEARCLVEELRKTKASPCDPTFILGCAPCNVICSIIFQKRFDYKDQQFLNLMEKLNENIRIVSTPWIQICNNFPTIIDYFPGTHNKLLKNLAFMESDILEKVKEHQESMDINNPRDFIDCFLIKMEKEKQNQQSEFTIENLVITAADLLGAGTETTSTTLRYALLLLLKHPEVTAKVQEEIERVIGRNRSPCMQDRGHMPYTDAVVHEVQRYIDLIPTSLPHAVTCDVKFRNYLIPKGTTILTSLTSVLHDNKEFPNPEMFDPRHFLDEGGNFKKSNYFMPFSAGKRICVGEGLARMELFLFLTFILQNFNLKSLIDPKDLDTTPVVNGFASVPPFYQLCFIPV

[29] = target: Cytochrome P450 2D6 (Homo sapiens, UniProt P10635); assay: Inhibition of CYP2D6; assay type: ADME
Sequence of Cytochrome P450 2D6 (P10635 whole entry): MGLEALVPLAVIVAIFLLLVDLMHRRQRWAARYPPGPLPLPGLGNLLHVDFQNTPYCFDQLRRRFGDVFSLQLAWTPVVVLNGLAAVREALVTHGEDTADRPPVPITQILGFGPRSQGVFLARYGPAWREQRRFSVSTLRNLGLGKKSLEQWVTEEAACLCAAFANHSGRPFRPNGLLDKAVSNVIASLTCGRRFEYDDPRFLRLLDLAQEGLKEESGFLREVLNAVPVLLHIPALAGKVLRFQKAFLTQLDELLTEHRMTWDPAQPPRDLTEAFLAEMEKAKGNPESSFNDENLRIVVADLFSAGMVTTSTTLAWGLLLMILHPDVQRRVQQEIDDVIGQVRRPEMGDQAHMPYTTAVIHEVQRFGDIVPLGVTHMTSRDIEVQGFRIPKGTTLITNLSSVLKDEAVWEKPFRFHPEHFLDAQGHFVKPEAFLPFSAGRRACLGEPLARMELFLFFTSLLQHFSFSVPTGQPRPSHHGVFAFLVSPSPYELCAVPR

[30] = target: Histamine H4 receptor (Homo sapiens, UniProt Q9H3N8); assay: Binding affinity to human histamine H4 receptor
Sequence of Histamine H4 receptor (Q9H3N8 whole entry): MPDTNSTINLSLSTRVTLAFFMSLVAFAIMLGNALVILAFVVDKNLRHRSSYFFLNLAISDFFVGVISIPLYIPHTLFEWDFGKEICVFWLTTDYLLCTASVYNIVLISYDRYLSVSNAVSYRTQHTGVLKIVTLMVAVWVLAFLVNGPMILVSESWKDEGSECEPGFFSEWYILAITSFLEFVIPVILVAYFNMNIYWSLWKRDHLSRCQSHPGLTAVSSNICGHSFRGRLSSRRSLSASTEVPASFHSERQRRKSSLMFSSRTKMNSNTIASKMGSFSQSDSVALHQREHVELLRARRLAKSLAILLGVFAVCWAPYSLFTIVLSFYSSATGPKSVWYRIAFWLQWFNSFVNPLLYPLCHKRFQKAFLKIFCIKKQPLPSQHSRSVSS

[31] = target: Histamine H1 receptor (Homo sapiens, UniProt P35367); assay: Binding affinity to human histamine H1 receptor
Sequence of Histamine H1 receptor (P35367 whole entry): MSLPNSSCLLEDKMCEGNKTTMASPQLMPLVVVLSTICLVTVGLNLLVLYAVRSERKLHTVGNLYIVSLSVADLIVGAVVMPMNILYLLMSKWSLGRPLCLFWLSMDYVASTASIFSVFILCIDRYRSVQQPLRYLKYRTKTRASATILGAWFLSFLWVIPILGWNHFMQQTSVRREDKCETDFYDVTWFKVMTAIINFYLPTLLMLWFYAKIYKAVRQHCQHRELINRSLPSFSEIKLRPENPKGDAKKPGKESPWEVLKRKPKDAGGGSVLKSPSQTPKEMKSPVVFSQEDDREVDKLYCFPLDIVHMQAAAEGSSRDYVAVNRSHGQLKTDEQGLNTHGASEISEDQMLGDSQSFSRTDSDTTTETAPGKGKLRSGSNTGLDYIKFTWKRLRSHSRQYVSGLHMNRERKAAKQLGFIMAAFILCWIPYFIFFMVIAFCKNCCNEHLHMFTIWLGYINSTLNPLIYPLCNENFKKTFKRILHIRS

[32] = target: Histamine H2 receptor (Homo sapiens, UniProt P25021); assay: Binding affinity to human histamine H2 receptor
Sequence of Histamine H2 receptor (P25021 whole entry): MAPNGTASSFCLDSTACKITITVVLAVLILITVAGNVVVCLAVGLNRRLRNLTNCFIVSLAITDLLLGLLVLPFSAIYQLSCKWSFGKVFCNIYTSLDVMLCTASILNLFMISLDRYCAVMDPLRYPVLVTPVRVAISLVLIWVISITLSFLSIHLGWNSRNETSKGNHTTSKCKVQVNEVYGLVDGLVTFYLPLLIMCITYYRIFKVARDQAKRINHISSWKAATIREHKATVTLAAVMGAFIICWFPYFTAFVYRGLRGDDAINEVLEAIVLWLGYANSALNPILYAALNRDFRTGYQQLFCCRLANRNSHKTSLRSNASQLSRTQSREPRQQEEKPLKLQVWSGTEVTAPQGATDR

[33] = Half life in human liver microsomes; assay type: ADME, Microsome
[34] = Half life in rat liver microsomes; assay type: ADME, Microsome
[35] = Half life in Sprague-Dawley rat at 1 mg/kg, iv; assay type: ADME, organism-based; set-up: dose 1 mg/kg, route intravenous; conditions: in vivo; how it was run: as §1
[36] = Volume of distribution in Sprague-Dawley rat at 1 mg/kg, iv; assay type: ADME, organism-based; set-up: dose 1 mg/kg, route intravenous; conditions: in vivo; how it was run: as §1
[37] = target: Cytochrome P450 2C9 (Homo sapiens, UniProt P11712); assay: Inhibition of CYP2C9; assay type: ADME
Sequence of Cytochrome P450 2C9 (P11712 whole entry): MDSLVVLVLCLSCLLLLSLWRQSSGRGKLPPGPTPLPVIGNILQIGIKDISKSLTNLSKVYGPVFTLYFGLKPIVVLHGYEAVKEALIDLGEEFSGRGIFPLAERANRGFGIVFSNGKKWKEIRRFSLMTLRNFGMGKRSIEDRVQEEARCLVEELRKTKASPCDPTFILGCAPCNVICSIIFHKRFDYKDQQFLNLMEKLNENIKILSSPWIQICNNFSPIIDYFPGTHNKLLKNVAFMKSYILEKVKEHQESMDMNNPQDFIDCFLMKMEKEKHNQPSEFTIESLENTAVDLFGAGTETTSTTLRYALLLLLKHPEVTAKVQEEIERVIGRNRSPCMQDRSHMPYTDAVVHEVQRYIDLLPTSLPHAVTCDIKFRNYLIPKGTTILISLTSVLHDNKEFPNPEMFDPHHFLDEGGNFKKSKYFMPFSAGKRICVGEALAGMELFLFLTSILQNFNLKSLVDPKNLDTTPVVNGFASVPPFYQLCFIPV

[38] = target: T1, Cytochrome P450 1A2 (Homo sapiens, UniProt P05177); assay: Inhibition of CYP1A2; assay type: ADME
T1 sequence (P05177 whole entry): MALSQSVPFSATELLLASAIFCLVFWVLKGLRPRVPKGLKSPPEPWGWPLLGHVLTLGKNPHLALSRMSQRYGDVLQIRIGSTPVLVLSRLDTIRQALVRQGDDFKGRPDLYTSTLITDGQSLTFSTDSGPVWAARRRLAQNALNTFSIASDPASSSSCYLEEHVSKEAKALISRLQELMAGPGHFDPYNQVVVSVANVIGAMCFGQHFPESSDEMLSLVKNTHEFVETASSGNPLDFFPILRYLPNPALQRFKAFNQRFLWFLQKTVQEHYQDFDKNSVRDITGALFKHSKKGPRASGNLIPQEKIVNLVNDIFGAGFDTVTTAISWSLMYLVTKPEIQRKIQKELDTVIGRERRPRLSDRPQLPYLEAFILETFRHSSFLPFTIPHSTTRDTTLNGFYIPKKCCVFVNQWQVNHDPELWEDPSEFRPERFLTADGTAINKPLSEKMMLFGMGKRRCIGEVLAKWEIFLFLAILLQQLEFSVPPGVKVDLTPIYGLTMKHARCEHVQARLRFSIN

C[C@H](COc1ccc(-c2cn[nH]c(=O)c2)cc1)CN1CCCCC1
pKi [1]: 7.60 | pKi [2]: 7.47

C[C@@H](COc1ccc(-c2cn[nH]c(=O)c2)cc1)CN1CCC[C@H]1C
pKi [2]: 7.37

C[C@@H]1CCCN1CCCOc1ccc(-c2cn[nH]c(=O)c2)cc1
AUC(0-t) [3]: 1290 ng·h/mL | fraction unbound at 1 h, 5 µM [4]: 0.8 | fraction unbound at 1 h, 5 µM [5]: 0.8 | fraction unbound [6]: 0.45 | pKi [1]: 8.52 | Time [7]: 191 min | solubility [8]: soluble | Activity [9]: Dose-dependent effect | Activity [10]: Active | clearance [11]: 10 mL/min/kg | Activity [12]: Non-toxic | bioavailability [13]: 22% | fraction unbound at 1 h, 5 µM [14]: 0.8 | Cmax [15]: 401 ng/mL | fraction unbound at 1 h, 5 µM [16]: 0.8 | pKi [2]: 8.05 | Kp at 6 h [17]: 1.8 | pIC50 [18]: 5.00 | Activity [19]: 95% | ED50 [20]: 0.03 mg/kg | permeability [21]: permeable | Activity [22]: Active | Activity [23]: Non-toxic | Activity [24]: Non-toxic

COc1cn[nH]c(=O)c1-c1ccc(OCCCN2CCC[C@H]2C)cc1
pKi [1]: 7.70 | pKi [2]: 7.21

COCn1ncc(-c2ccc(OCCCN3CCC[C@H]3C)cc2)cc1=O
AUC(0-t) [3]: 42 ng·h/mL | pKi [1]: 8.40 | pIC50 [25]: < 4.52 | half-life [26]: > 40 min | clearance [11]: 93 mL/min/kg | half-life [27]: > 40 min | pIC50 [28]: < 4.52 | bioavailability [13]: 6% | Cmax [15]: 53 ng/mL | pIC50 [29]: < 4.52 | pKi [30]: < 5.00 | pKi [31]: < 5.00 | pKi [2]: 7.85 | pKi [32]: < 5.00 | half-life [33]: > 40 min | half-life [34]: > 40 min | half-life [35]: 24 min | Vd [36]: 3.2 L/kg | pIC50 [37]: < 4.52 | pIC50 [38]: < 4.52

C[C@H](COc1ccc(-c2cn[nH]c(=O)c2)cc1)CN1CCC[C@H]1C
AUC(0-t) [3]: 762 ng·h/mL | pIC50 [25]: < 4.52 | half-life [26]: > 40 min | clearance [11]: 21 mL/min/kg | half-life [27]: > 40 min | pIC50 [28]: < 4.52 | bioavailability [13]: 24% | Cmax [15]: 187 ng/mL | pIC50 [29]: < 4.52 | pKi [30]: < 5.00 | pKi [31]: < 5.00 | pKi [2]: 8.40 | Kp at 6 h [17]: 6.2 | pKi [32]: < 5.00 | half-life [33]: > 40 min | half-life [34]: > 40 min | half-life [35]: 126 min | Vd [36]: 3.9 L/kg | pIC50 [37]: < 4.52 | pIC50 [38]: < 4.52

COCn1ncc(-c2ccc(OCCCN3CCC[C@H]3C)cc2)c(OC)c1=O
pKi [1]: 8.30 | pKi [2]: 7.89

C[C@@H](COc1ccc(-c2cn[nH]c(=O)c2)cc1)CN1CCCCC1
pKi [1]: 7.33 | pKi [2]: 6.88

COCn1ncc(OC)c(-c2ccc(OCCCN3CCC[C@H]3C)cc2)c1=O
pKi [1]: 8.00 | pKi [2]: 7.72
